We go through 40 compounds from ChEMBL document CHEMBL1123418, “N-imidazolylchroman-4-ones, N-imidazolyl-1-tetralones, and their alcohols as hypolipemic agents raising high-density lipoproteins” (1986).

Structures are written as SMILES. “And” between values parts separate entries of the source, which are not always exact repeats. Identical values can stand only once.

Experiment [1] relates to Rattus norvegicus. Description: Percent increase in liver weight in rats when administered perorally. The class given is functional.
Experiment [2] deals with Rattus norvegicus. Description: Percent change in high density lipoproteins cholesterol concentration in serum from hypercholesterolemic rats at dose 23 mg/kg (po). The class given is functional. The method, boiled down: (§1)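 Rats were fed 1.5% cholesterol/0.5% cholic acid diet for 7 days, with compounds given by gavage over the last 4 days as a 0.5% Methocel suspension (0.5 mL/100 g). Rats were fasted overnight, killed on day 8 and bled under light CO₂ anesthesia. HDL was isolated by heparin-MnCl₂ precipitation (8000 rpm, 15 min, 4 °C). Total and HDL cholesterol were measured enzymatically-colorimetrically; % change vs control.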

Experiment [3] has as its system Rattus norvegicus. The experiment is described as follows: Percent change in total cholesterol concentration in serum from hypercholesterolemic rats at dose 23 mg/kg (po). It is filed as functional. The method, boiled down:
as §1

Experiment [4] relates to Rattus norvegicus. Description: Percent change in total cholesterol concentration in serum from hypercholesterolemic rats at dose 50 mg/kg (po). The class given is functional.
For experiment [5], the system named is Rattus norvegicus. The experiment is described as follows: Percent change in high density lipoproteins cholesterol concentration in serum from hypercholesterolemic rats at dose 50 mg/kg (po). The class given is functional. The method, boiled down:
as §1

The species named for experiment [6] is Rattus norvegicus. Description: Compound was tested in vitro for inhibition of Cholesterol biosynthesis in rat liver slices, % inhibition of [14C]acetate incorporation in neutral lipids at 2 e10-4 concentration. The class given is functional. The method, boiled down:
(§2)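 Liver slices (250 mg) from fed male rats were incubated in Krebs-Ringer bicarbonate, pH 7.4, with 4 mM [2-¹⁴C]acetate under 95% O₂-5% CO₂. Compounds were tested at a final 2 × 10⁻⁴ M, or 5 × 10⁻⁵ M for one compound. ¹⁴C incorporation into cholesterol and into petroleum-ether-soluble nonsaponifiable neutral lipids gave % inhibition; mean of four determinations.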

Experiment [7] in a line: Percent change in high density lipoprotein cholesterol.
For experiment [8], the system named is Rattus norvegicus. Description: Percent change in low density lipoproteins cholesterol concentration in serum from normocholesterolemic rats at dose 50 mg/kg (po).
For experiment [9], the system named is Rattus norvegicus. Description: Percent increase in liver weight in rats when a 50 mg/Kg dose was administered. It is filed as functional.
Experiment [10] is filed under the species Rattus norvegicus. Description: Compound was tested in vitro for inhibition of Cholesterol biosynthesis in rat liver slices, % inhibition of [14C]-acetate incorporation in cholesterol at 2 e10-4 concentration. It is filed as functional. The method, boiled down: as §2
In experiment [11] the test system is Rattus norvegicus. Description: Percent change in triglyceride concentration in serum from normocholesterolemic rats at dose 50 mg/kg (po).
Experiment [12] has as its system Rattus norvegicus. The experiment is described as follows: Percent change in total cholesterol concentration in serum from hypercholesterolemic rats at dose 45 mg/kg (po). The class given is functional.
Experiment [13] has as its system Rattus norvegicus. The experiment is described as follows: Percent change in high density lipoproteins cholesterol concentration in serum from hypercholesterolemic rats at dose 35 mg/kg (po). The class given is functional. The method, boiled down: as §1
Experiment [14] has as its system Rattus norvegicus. The experiment is described as follows: Percent change in total cholesterol concentration in serum from hypercholesterolemic rats at dose 35 mg/kg (po). It is filed as functional.
Experiment [15] concerns Rattus norvegicus. Description: Percent change in high density lipoproteins cholesterol concentration in serum from hypercholesterolemic rats at dose 45 mg/kg (po). It is filed as functional. The method, boiled down: as §1

`O=C1c2cc(-c3ccccc3)ccc2CCC1n1ccnc1` (centres undefined): the figures for the Change in experiment [1], in experiment [2] and in experiment [3] were 2%, 8% and 4%, respectively.
As to `O=C1c2ccccc2OC(c2ccccc2)C1n1ccnc1` (centres undefined), the Change is on record as 5% in [1], 27% in experiment [4] and -3% in experiment [5].
Regarding `CC1Oc2cc(O)ccc2C(=O)C1n1ccnc1` (centres undefined), the Change in [1] is given as 3%; in experiment [4], -22%; in experiment [5], 2%.
With `CC1Oc2ccccc2C(=O)C1n1ccnc1` (centres undefined), the values for the Change in [1], in experiment [4] and in experiment [5] were 15%, -67% and 115%, respectively.
In general, Inhibition refers to the change of the read-out against control, counted positive when it falls. As for `OC1c2cc(Cl)ccc2OCC1n1ccnc1` (stereo in doubt; 40), the Change in experiment [1] is 24%; in experiment [4] (50 mg/kg), -42% and -19%; in experiment [8] it was -50%; in experiment [9] it was 24%; in experiment [11], -36%. Further, the Inhibition in experiment [6] and in experiment [10] was 0% each time. Also, the “Percent change in HDL cholesterol” value in experiment [7] worked out at 123.
As for `Cc1cc(Br)c2c(c1)C(=O)C(n1ccnc1)CO2` (centres undefined), the figures for the Change in experiment [1], in experiment [12] and in [5] were 7%, -15% and 21%, respectively.
`Cc1nccn1C1COc2ccc(Cl)cc2C1=O` (centres undefined): the Change in experiment [1] amounted to 14%; in [4], 39%; in [5], 23%.
In the case of `Nc1ccc2c(c1)C(=O)C(n1ccnc1)CC2` (centres undefined), the Change in [1] is reported as 3%; in experiment [13], 31%; in [14], -24%. For the same compound, the Inhibition was found to be 0% in experiment [6] and 74% in experiment [10].
Regarding `O=C1c2cc([N+](=O)[O-])ccc2CCC1n1ccnc1` (centres undefined), the Change is 5% in experiment [1], -16% in experiment [4] and 23% in experiment [5].
For the compound `CCCCCCCCOC1c2cc(Cl)ccc2OCC1n1ccnc1` (centres undefined), the results for the Change in experiment [4] and in [5] were 42% and 18%, respectively.
For the compound `O=C1c2ccccc2OCC1n1ccnc1` (centres undefined), the figures for the Change in experiment [1], in experiment [4] and in [5] were 16%, 34% and 4%, respectively.
On to `COc1ccc2c(c1)C(=O)C(n1ccnc1)CO2` (centres undefined), for which the values for the Change in experiment [1], in [4] and in experiment [5] were 20%, -21% and 88%, respectively.
In the same order, the values of `CC(C)(C)c1cc2c(cc1O)OCC(n1ccnc1)C2=O` (centres undefined) are 11%, -55% and 97%.
Taken in the same sequence, the figures for `CC1Oc2cc(O)c(C(C)(C)C)cc2C(=O)C1n1ccnc1` (centres undefined) were 9%, -7% and 32%.
Taken in the same sequence, the figures for `O=C1c2ccccc2CCC1n1ccnc1` (centres undefined) were 13%, -34% and 94%.
In the case of `CC(C)(C)c1cc(Br)c2c(c1)C(=O)C(n1ccnc1)CO2` (centres undefined), the Change in experiment [1] is given as 15%; in [4], -12%; in [5], 57%.
`O=C1c2ccc(O)cc2CCC1n1ccnc1` (centres undefined): the Change in [1] was -3%; in experiment [4] it was 30%; in experiment [5], 12%.
Taken in the same sequence, the figures for `CC1Oc2c(Br)cc(C(=O)O)cc2C(=O)C1n1ccnc1` (centres undefined) were 4%, -23% and -11%.
In the same order, the values of `COc1ccc2c(c1)C(=O)C(n1ccnc1)CC2` (centres undefined) are 10%, -40% and 52%.
As to `O=C1c2cc(O)ccc2OCC1n1ccnc1` (centres undefined), the figures for the Change in experiment [1], in experiment [4] and in experiment [5] were 3%, 9% and -4%, respectively.
In the same order, the values of `O=C1c2cc(Cl)ccc2OCC1n1cccn1` (centres undefined) are 6%, 35% and 13%.
In the same order, the values of `CC1Cc2ccccc2C(=O)C1n1ccnc1` (centres undefined) are 26%, -54% and 102%.
Regarding `COc1ccc2c(c1)OCC(n1ccnc1)C2=O` (centres undefined), the figures for the Change in experiment [1], in [4] and in experiment [5] were 3%, 11% and -1%, respectively.
Turning to `O=C(O)c1ccc2c(c1)C(=O)C(n1ccnc1)CC2` (centres undefined), the Change in [1] is given as -3%; in experiment [12], -5%; in [15] it was -9%.
Consider `OC1c2cc(Cl)ccc2OCC1n1ccnc1` (trans isomer), for which the Change in [1] is recorded as 20%; in experiment [4] (50 mg/kg), -14%; in [5] (50 mg/kg) it was 83%.
In the case of `O=C1c2ccccc2CCC1n1cccn1` (centres undefined), the Change in experiment [1] is listed as 9%; in experiment [4], 52%; in experiment [5], -3%.
In the same order, the values of `O=C1c2ccc(-c3ccccc3)cc2OCC1n1ccnc1` (centres undefined) are 22%, -48% and 118%.
As for `COc1ccc2c(c1)C(O)C(n1ccnc1)CC2` (centres undefined), the figures for the Change in experiment [1], in experiment [4] and in experiment [5] were 21%, -24% and 88%, respectively.
As to `COC1c2cc(Cl)ccc2OCC1n1ccnc1` (racemic), the Change is on record as 15% in experiment [1], 8% in experiment [4] and -7% in experiment [5].
Turning to `CCCC1Oc2ccccc2C(=O)C1n1ccnc1` (centres undefined), the Change was 20% in [1], -4% in experiment [12] and 53% in experiment [15].
As for `CCCc1cc2c(cc1OC)OC(C)C(n1ccnc1)C2=O` (centres undefined), the Change in experiment [1] is 24%; in experiment [13] it was 152%; in [14], -57%.
With `COc1cc(Br)c2c(c1)C(=O)C(n1ccnc1)CO2` (centres undefined), the Change in experiment [1] turned out to be 6%; in experiment [4], 14%; in experiment [5], 64%.
With `O=C1c2cc(Br)ccc2OCC1n1ccnc1` (centres undefined), the Change in experiment [1] was 23%; in [4] it was -50%; in experiment [5] it was 144%.
For the compound `O=C1c2cc(Br)cc(Br)c2OCC1n1ccnc1` (centres undefined), the results for the Change in experiment [1], in experiment [4] and in [5] were 29%, -68% and 171%, respectively.
Taken in the same sequence, the figures for `O=C1c2ccccc2OC(c2cccnc2)C1n1ccnc1` (centres undefined) were 4%, -4% and 12%.
In the same order, the values of `Clc1ccc2c(c1)C=C(n1ccnc1)CO2` are 2%, -10% and 25%.
Taken in the same sequence, the figures for `COc1ccc2c(c1)OC(C)C(n1ccnc1)C2=O` (centres undefined) were 2%, 11% and 5%.
As to `O=C1c2cc(O)cc(Br)c2OCC1n1ccnc1` (centres undefined), the Change in experiment [1] was -1%; in [4], 2%; in experiment [5], 1%.
For `O=C1c2ccsc2CCC1n1ccnc1` (centres undefined), the Change in experiment [4] was determined as 17%; in experiment [5] it was 2%.
For `Cc1ccc2c(c1)C(=O)C(n1ccnc1)CO2` (centres undefined), the Change turned out to be 7% in experiment [4] and 32% in [5].
